Test results from ChEMBL document CHEMBL1129979, “Conformationally constrained deltorphin analogs with 2-aminotetralin-2-carboxylic acid in position 3” (J Med Chem, 1997).

What was measured:
Mus musculus = species on record: Mus musculus; assay: The inhibitory concentration activity was measured on electrically induced contraction of the mouse vas deferens (MVD); assay type: functional
How it was run: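 Mouse vas deferens is mounted between platinum axial wire electrodes in Mg-free Krebs bicarbonate at 34 °C, gassed with 95% O2/5% CO2, under 0.5 g tension. After 15 min equilibration, it is stimulated transmurally at 0.1 Hz, 2 ms, 40 V (supramaximal). Dose-response curves are built by the single-dose method. IC50 is the concentration giving 50% reduction of contractions, from a Hill-equation least-squares fit of mean data.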

[1] = biological target: Kappa-type opioid receptor (Rattus norvegicus, UniProt P34975)
Mu-type opioid receptor = Mu-type opioid receptor (Rattus norvegicus, UniProt P33535); assay: The binding affinity was measured using [3H]- DAGO against Opioid receptor mu 1 of rat brain
Cavia porcellus = species on record: Cavia porcellus; assay: The inhibitory concentration activity was measured on guinea pig ileum (GPI); assay type: functional
How it was run: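 Guinea pig ileum myenteric plexus-longitudinal muscle strips are mounted between platinum axial wire electrodes in Krebs bicarbonate at 37 °C, gassed with 95% O2/5% CO2, under 1 g tension. Strips are stimulated transmurally at 0.1 Hz, 1 ms, 40 V (supramaximal) and equilibrated 60 min before peptides are added. Single-dose dose-response curves are fitted to the Hill equation by least squares on mean data. IC50 is the concentration giving 50% reduction of contractions.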

[2] = biological target: T1, Delta-type opioid receptor (Rattus norvegicus, UniProt P33533); assay: The binding affinity was measured using [3H]naltrindole against Opioid receptor delta 1 of rat brain
[3] = biological target: T1, Delta-type opioid receptor; assay: The binding affinity was measured using [3H]-DIDII against Opioid receptor delta 1 of rat brain
[4] = biological target: T1, Delta-type opioid receptor; assay: The binding affinity was measured using [3H]- TIPPsi against Opioid receptor delta 1

T1 sequence (P33533 whole entry): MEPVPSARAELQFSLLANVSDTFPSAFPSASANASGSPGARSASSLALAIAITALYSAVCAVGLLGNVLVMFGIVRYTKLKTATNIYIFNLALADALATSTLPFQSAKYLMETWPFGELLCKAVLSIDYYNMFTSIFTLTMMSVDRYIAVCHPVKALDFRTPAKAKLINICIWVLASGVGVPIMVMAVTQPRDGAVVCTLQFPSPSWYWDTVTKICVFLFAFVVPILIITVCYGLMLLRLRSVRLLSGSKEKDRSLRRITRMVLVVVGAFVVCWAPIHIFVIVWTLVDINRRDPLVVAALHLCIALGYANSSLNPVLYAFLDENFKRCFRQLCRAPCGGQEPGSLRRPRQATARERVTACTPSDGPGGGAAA
Chain of Kappa-type opioid receptor (P34975 whole entry): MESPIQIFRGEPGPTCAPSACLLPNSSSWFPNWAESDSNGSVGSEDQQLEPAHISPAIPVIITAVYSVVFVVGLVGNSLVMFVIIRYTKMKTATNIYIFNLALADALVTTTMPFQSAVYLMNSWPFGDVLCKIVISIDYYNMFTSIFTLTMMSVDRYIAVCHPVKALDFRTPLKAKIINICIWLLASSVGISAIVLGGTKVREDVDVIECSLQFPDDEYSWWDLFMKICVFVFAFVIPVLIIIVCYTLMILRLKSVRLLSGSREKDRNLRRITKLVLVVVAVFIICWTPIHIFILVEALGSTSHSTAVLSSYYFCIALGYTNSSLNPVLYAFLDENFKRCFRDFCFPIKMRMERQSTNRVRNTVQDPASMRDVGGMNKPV
Chain of Mu-type opioid receptor (P33535 whole entry): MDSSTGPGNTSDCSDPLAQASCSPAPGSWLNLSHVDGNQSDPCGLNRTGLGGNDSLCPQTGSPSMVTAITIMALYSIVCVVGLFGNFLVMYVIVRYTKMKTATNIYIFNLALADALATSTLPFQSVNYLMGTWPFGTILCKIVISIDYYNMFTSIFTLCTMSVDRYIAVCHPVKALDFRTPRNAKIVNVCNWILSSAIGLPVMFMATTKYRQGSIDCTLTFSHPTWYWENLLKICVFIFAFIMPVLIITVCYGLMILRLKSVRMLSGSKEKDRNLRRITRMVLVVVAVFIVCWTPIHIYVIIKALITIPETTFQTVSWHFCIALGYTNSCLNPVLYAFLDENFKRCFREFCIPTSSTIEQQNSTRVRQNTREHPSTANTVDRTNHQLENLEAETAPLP

Structure (SMILES) | IC50 (Mus musculus) [nM] | Ki [1] [nM] | Ki (Mu-type opioid receptor) [nM] | IC50 (Cavia porcellus) [nM] | Ki [2] [nM] | Ki [3] [nM] | Ki [4] [nM]
CC[C@H](C)[C@H](NC(=O)[C@H](CCC(=O)O)NC(=O)[C@H](Cc1ccccc1)NC(=O)[C@@H](C)NC(=O)[C@@H](N)Cc1ccc(O)cc1)C(=O)N[C@H](C(=O)NCC(N)=O)[C@@H](C)CC | 0.5 | > 10000 | 3190 | 67200 |  |  | 
CC[C@H](C)[C@H](NC(=O)[C@H](CC(=O)O)NC(=O)[C@H](Cc1ccccc1)NC(=O)[C@@H](C)NC(=O)[C@@H](N)Cc1ccc(O)cc1)C(=O)N[C@H](C(=O)NCC(N)=O)[C@@H](C)CC | 0.082 | > 10000 | 3220 | 4210 | 0.047 | 0.056 | 0.018
CC(C)[C@H](NC(=O)[C@H](CC(=O)O)NC(=O)[C@H](Cc1ccccc1)NC(=O)[C@H](C)NC(=O)[C@@H](N)Cc1ccc(O)cc1)C(=O)N[C@H](C(=O)NCC(N)=O)C(C)C | 0.32 |  |  | > 3000 |  |  | 
CC[C@H](C)[C@H](NC(=O)[C@H](CCC(=O)O)NC(=O)[C@]1(NC(=O)[C@@H](C)NC(=O)[C@@H](N)Cc2ccc(O)cc2)CCc2ccccc2C1)C(=O)N[C@H](C(=O)NCC(N)=O)[C@@H](C)CC | 0.09 | > 10000 | 731 | 19600 | 0.515 | 0.035 | 0.38
